Reference: ChEMBL document CHEMBL4689842, “EUbOPEN Chemogenomics Library wave 1” (2021)

What was measured:
HEK-293T = experiment: Multiplex assay against HEK293T; format: toxicity, cell-based; details: human;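 on Population Tubulin-Different-Phenotype (%): share of the cells with healthy nuclei that show this phenotype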
How it was run: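 With compound added, live cells were imaged on a CQ1 microscope at 37°C and 5% CO2; staining with Hoechst33342, BioTracker Green Microtubule Cytoskeleton Dye, MitoTracker Red and Annexin V Alexa Fluor 680 had been done at seeding. The CellPathfinder machine-learning gating scheme split cells into Hoechst high-intensity objects or normal cells, normal cells into healthy, pyknosed or fragmented nuclei, and pyknosed cells into mitotic or apoptotic. The tubulin, mitochondrial-mass and membrane-permeability phenotypes are per cents of healthy-nucleus cells.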

Fibroblast = experiment: Incucyte cell viability with human fibroblast; format: toxicity, cell-based; details: 10 µM, compound concentration 10 uM; further: filed as whole numbers so only -1 and 0 and 1 occur
[1] = 12 h, 1 µM, compound concentration 1 uM, replicate 1
[2] = 12 h, 1 µM, compound concentration 1 uM, replicate 2
[3] = 12 h, 10 µM, compound concentration 10 uM, replicate 1
[4] = 12 h, 10 µM, compound concentration 10 uM, replicate 2
[5] = 24 h, 1 µM, compound concentration 1 uM, replicate 1
[6] = 24 h, 1 µM, compound concentration 1 uM, replicate 2
[7] = 24 h, 10 µM, compound concentration 10 uM, replicate 1
[8] = 24 h, 10 µM, compound concentration 10 uM, replicate 2
[9] = 48 h, 1 µM, compound concentration 1 uM, replicate 1
[10] = 48 h, 1 µM, compound concentration 1 uM, replicate 2
[11] = 48 h, 10 µM, compound concentration 10 uM, replicate 1
[12] = 48 h, 10 µM, compound concentration 10 uM, replicate 2

SMILES: COc1cc2c(NC3CCN(C(C)C)CC3)nc(N3CCC(F)(F)CC3)nc2cc1OCCCN1CCCC1
- Population Apoptotic (%) (HEK-293T; [1]): 67%
- Population Fragmented Nuclei (%) (HEK-293T; [1]): 16%
- Population Healthy Nuclei (%) (HEK-293T; [1]): 32%
- Population Hoechst High Intensity Objects (%) (HEK-293T; [1]): 19%
- Population Membrane Permeable-Phenotype (%) (HEK-293T; [1]): 0%
- Population Mitochondria Different-Phenotype (%) (HEK-293T; [1]): 96%
- Population Mitotic Cells (%) (HEK-293T; [1]): 32%
- Population Normal (%) (HEK-293T; [1]): 80%
- Population Pyknosed Nuclei (%) (HEK-293T; [1]): 50%
- Population Tubulin-Different-Phenotype (%) (HEK-293T; [1]): 76%
- Total Cell Count (HEK-293T; [1]): 324
- Population Apoptotic (%) (HEK-293T; [2]): 37%
- Population Fragmented Nuclei (%) (HEK-293T; [2]): 8%
- Population Healthy Nuclei (%) (HEK-293T; [2]): 40%
- Population Hoechst High Intensity Objects (%) (HEK-293T; [2]): 6%
- Population Membrane Permeable-Phenotype (%) (HEK-293T; [2]): 4%
- Population Mitochondria Different-Phenotype (%) (HEK-293T; [2]): 56%
- Population Mitotic Cells (%) (HEK-293T; [2]): 62%
- Population Normal (%) (HEK-293T; [2]): 93%
- Population Pyknosed Nuclei (%) (HEK-293T; [2]): 51%
- Population Tubulin-Different-Phenotype (%) (HEK-293T; [2]): 48%
- Total Cell Count (HEK-293T; [2]): 235
- Population Apoptotic (%) (HEK-293T; [3]): 90%
- Population Fragmented Nuclei (%) (HEK-293T; [3]): 8%
- Population Healthy Nuclei (%) (HEK-293T; [3]): 26%
- Population Hoechst High Intensity Objects (%) (HEK-293T; [3]): 18%
- Population Membrane Permeable-Phenotype (%) (HEK-293T; [3]): 0%
- Population Mitochondria Different-Phenotype (%) (HEK-293T; [3]): 100%
- Population Mitotic Cells (%) (HEK-293T; [3]): 9%
- Population Normal (%) (HEK-293T; [3]): 81%
- Population Pyknosed Nuclei (%) (HEK-293T; [3]): 64%
- Population Tubulin-Different-Phenotype (%) (HEK-293T; [3]): 98%
- Total Cell Count (HEK-293T; [3]): 298
- Population Apoptotic (%) (HEK-293T; [4]): 92%
- Population Fragmented Nuclei (%) (HEK-293T; [4]): 7%
- Population Healthy Nuclei (%) (HEK-293T; [4]): 24%
- Population Hoechst High Intensity Objects (%) (HEK-293T; [4]): 6%
- Population Mitochondria Different-Phenotype (%) (HEK-293T; [4]): 98%
- Population Mitotic Cells (%) (HEK-293T; [4]): 7%
- Population Normal (%) (HEK-293T; [4]): 93%
- Population Pyknosed Nuclei (%) (HEK-293T; [4]): 68%
- Population Tubulin-Different-Phenotype (%) (HEK-293T; [4]): 96%
- Total Cell Count (HEK-293T; [4]): 245
- Population Apoptotic (%) (HEK-293T; [5]): 61%
- Population Fragmented Nuclei (%) (HEK-293T; [5]): 16%
- Population Healthy Nuclei (%) (HEK-293T; [5]): 42%
- Population Hoechst High Intensity Objects (%) (HEK-293T; [5]): 24%
- Population Membrane Permeable-Phenotype (%) (HEK-293T; [5]): 1%
- Population Mitochondria Different-Phenotype (%) (HEK-293T; [5]): 77%
- Population Mitotic Cells (%) (HEK-293T; [5]): 38%
- Population Normal (%) (HEK-293T; [5]): 75%
- Population Pyknosed Nuclei (%) (HEK-293T; [5]): 41%
- Population Tubulin-Different-Phenotype (%) (HEK-293T; [5]): 51%
- Total Cell Count (HEK-293T; [5]): 348
- Population Apoptotic (%) (HEK-293T; [6]): 39%
- Population Fragmented Nuclei (%) (HEK-293T; [6]): 6%
- Population Healthy Nuclei (%) (HEK-293T; [6]): 60%
- Population Hoechst High Intensity Objects (%) (HEK-293T; [6]): 12%
- Population Membrane Permeable-Phenotype (%) (HEK-293T; [6]): 4%
- Population Mitochondria Different-Phenotype (%) (HEK-293T; [6]): 45%
- Population Mitotic Cells (%) (HEK-293T; [6]): 60%
- Population Normal (%) (HEK-293T; [6]): 87%
- Population Pyknosed Nuclei (%) (HEK-293T; [6]): 33%
- Population Tubulin-Different-Phenotype (%) (HEK-293T; [6]): 45%
- Total Cell Count (HEK-293T; [6]): 272
- Population Apoptotic (%) (HEK-293T; [7]): 85%
- Population Fragmented Nuclei (%) (HEK-293T; [7]): 11%
- Population Healthy Nuclei (%) (HEK-293T; [7]): 23%
- Population Hoechst High Intensity Objects (%) (HEK-293T; [7]): 24%
- Population Membrane Permeable-Phenotype (%) (HEK-293T; [7]): 0%
- Population Mitochondria Different-Phenotype (%) (HEK-293T; [7]): 100%
- Population Mitotic Cells (%) (HEK-293T; [7]): 14%
- Population Normal (%) (HEK-293T; [7]): 75%
- Population Pyknosed Nuclei (%) (HEK-293T; [7]): 65%
- Population Tubulin-Different-Phenotype (%) (HEK-293T; [7]): 91%
- Total Cell Count (HEK-293T; [7]): 324
- Population Apoptotic (%) (HEK-293T; [8]): 95%
- Population Fragmented Nuclei (%) (HEK-293T; [8]): 7%
- Population Healthy Nuclei (%) (HEK-293T; [8]): 25%
- Population Hoechst High Intensity Objects (%) (HEK-293T; [8]): 14%
- Population Membrane Permeable-Phenotype (%) (HEK-293T; [8]): 1%
- Population Mitochondria Different-Phenotype (%) (HEK-293T; [8]): 92%
- Population Mitotic Cells (%) (HEK-293T; [8]): 4%
- Population Normal (%) (HEK-293T; [8]): 85%
- Population Pyknosed Nuclei (%) (HEK-293T; [8]): 67%
- Population Tubulin-Different-Phenotype (%) (HEK-293T; [8]): 86%
- Total Cell Count (HEK-293T; [8]): 244
- Population Apoptotic (%) (HEK-293T; [9]): 55%
- Population Fragmented Nuclei (%) (HEK-293T; [9]): 19%
- Population Healthy Nuclei (%) (HEK-293T; [9]): 41%
- Population Hoechst High Intensity Objects (%) (HEK-293T; [9]): 25%
- Population Membrane Permeable-Phenotype (%) (HEK-293T; [9]): 4%
- Population Mitochondria Different-Phenotype (%) (HEK-293T; [9]): 38%
- Population Mitotic Cells (%) (HEK-293T; [9]): 44%
- Population Normal (%) (HEK-293T; [9]): 75%
- Population Pyknosed Nuclei (%) (HEK-293T; [9]): 38%
- Population Tubulin-Different-Phenotype (%) (HEK-293T; [9]): 38%
- Total Cell Count (HEK-293T; [9]): 368
- Population Apoptotic (%) (HEK-293T; [10]): 17%
- Population Fragmented Nuclei (%) (HEK-293T; [10]): 8%
- Population Healthy Nuclei (%) (HEK-293T; [10]): 78%
- Population Hoechst High Intensity Objects (%) (HEK-293T; [10]): 12%
- Population Membrane Permeable-Phenotype (%) (HEK-293T; [10]): 7%
- Population Mitochondria Different-Phenotype (%) (HEK-293T; [10]): 9%
- Population Mitotic Cells (%) (HEK-293T; [10]): 82%
- Population Normal (%) (HEK-293T; [10]): 87%
- Population Pyknosed Nuclei (%) (HEK-293T; [10]): 12%
- Population Tubulin-Different-Phenotype (%) (HEK-293T; [10]): 33%
- Total Cell Count (HEK-293T; [10]): 508
- Population Apoptotic (%) (HEK-293T; [11]): 89%
- Population Fragmented Nuclei (%) (HEK-293T; [11]): 18%
- Population Healthy Nuclei (%) (HEK-293T; [11]): 10%
- Population Hoechst High Intensity Objects (%) (HEK-293T; [11]): 26%
- Population Membrane Permeable-Phenotype (%) (HEK-293T; [11]): 3%
- Population Mitochondria Different-Phenotype (%) (HEK-293T; [11]): 96%
- Population Mitotic Cells (%) (HEK-293T; [11]): 10%
- Population Normal (%) (HEK-293T; [11]): 73%
- Population Pyknosed Nuclei (%) (HEK-293T; [11]): 70%
- Population Tubulin-Different-Phenotype (%) (HEK-293T; [11]): 82%
- Total Cell Count (HEK-293T; [11]): 347
- Population Apoptotic (%) (HEK-293T; [12]): 94%
- Population Fragmented Nuclei (%) (HEK-293T; [12]): 8%
- Population Healthy Nuclei (%) (HEK-293T; [12]): 38%
- Population Hoechst High Intensity Objects (%) (HEK-293T; [12]): 21%
- Population Membrane Permeable-Phenotype (%) (HEK-293T; [12]): 5%
- Population Mitochondria Different-Phenotype (%) (HEK-293T; [12]): 97%
- Population Mitotic Cells (%) (HEK-293T; [12]): 5%
- Population Normal (%) (HEK-293T; [12]): 78%
- Population Pyknosed Nuclei (%) (HEK-293T; [12]): 53%
- Population Tubulin-Different-Phenotype (%) (HEK-293T; [12]): 84%
- Total Cell Count (HEK-293T; [12]): 232
- Growth Rate (Fibroblast; 0 h, replicate number 2, timepoint 0 hours): 0
- Growth Rate (Fibroblast; 6 h, replicate number 2, timepoint 6 hours): 1
- Growth Rate (Fibroblast; 12 h, replicate number 1, timepoint 12 hours): 1
- Growth Rate (Fibroblast; 18 h, replicate number 1, timepoint 18 hours): 1
- Growth Rate (Fibroblast; 18 h, replicate number 2, timepoint 18 hours): 0
- Growth Rate (Fibroblast; 24 h, replicate number 1, timepoint 24 hours): 1
- Growth Rate (Fibroblast; 24 h, replicate number 2, timepoint 24 hours): 0
